Experimental findings from ChEMBL document CHEMBL1140917, “Structure-activity relationships of antitubercular nitroimidazoles. 1. Structural features associated with aerobic and anaerobic activities of 4- and 5-nitroimidazoles” (2009) are described below.

As a reminder, the MIC is the lowest concentration found to suppress growth.

Values after ≈ are worked out from the molar mass of the structure shown.

The test system of experiment [1] is Mycobacterium tuberculosis. As to the kind of experiment: Antimycobacterial activity against wild type Mycobacterium tuberculosis H37Rv ATCC 27294 after 2 weeks. Type of experiment: functional. Conditions: 336 h. The method, boiled down: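 Aerobic MIC99: Mtb H37Rv grown to OD 0.5 in 7H9 broth with 0.05% Tween 80, 0.2% glycerol, ADC; diluted 1:1000. Compounds from DMSO stocks, 2-fold series giving 8 dilutions (1000 μM – 7.8 μM). 2 weeks at 37°C, growth read macroscopically; MIC99 = concentration preventing 99% growth. Three independent determinations.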

For experiment [2], the system named is Mycobacterium tuberculosis. As to the kind of experiment: Antimycobacterial activity against wild type Mycobacterium tuberculosis H37Rv NRP-2 stage after 3 weeks under anaerobic condition. Format: functional. The method, boiled down: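 Early-log Mtb in glycerol-free Dubos broth diluted 100-fold, sealed tubes (headspace ratio 0.5), stirred 180 rpm 20 days to NRP-2 (methylene blue reference). Cells exposed to two-fold drug dilutions (1.95-500 μM) with DMSO control, anaerobically at 37°C for 7 days. Washed thrice, serially diluted, spotted on 7H11 agar; after 3 weeks at 37°C, MAC = 90% reduction in visible growth.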

The test system of experiment [3] is Mycobacterium tuberculosis. Put plainly: Ratio of Kcat/Km for Mycobacterium tuberculosis F420-dependent nitroreductase by Michaelis-Menten equation. Further details: unit not given here. The method, boiled down:
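MBP-tagged Rv3547 (Ddn) expressed in E. coli (300 μM IPTG, 37 °C), amylose-affinity purified. F420H2 made enzymatically with Mtb FGD1, which was heat-inactivated (55°C, 15 min) and removed by ultrafiltration. Reactions in phosphate buffer pH 7.4, 50 μM F420, 0.6 μM enzyme, varying nitroimidazole concentrations, 25°C. Initial rates from absorbance gain at 400 nm (ε400 = 25.71 mM−1 cm−1).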

In experiment [1], `O=[N+]([O-])c1cnc2n1C[C@H](O)CO2` returned an MIC of 12.5 µM (≈ 2.31 µg/mL). In experiment [2], this compound displayed an MAC of 125 µM. Besides, the kcat/Km in experiment [3] was determined as 0.003.

As to `COc1ncc([N+](=O)[O-])n1CCO`, the minimal inhibitory concentration (MIC) in experiment [1] is greater than 100 µM. The same compound displayed an MAC in experiment [2] greater than 500 µM.

`O=[N+]([O-])c1cnc2n1C[C@H](OCc1ccc(OC(F)(F)F)cc1)CO2`: 4 µM (≈ 1.44 µg/mL) was the least that counted as inhibitory in experiment [1] (MIC). The same compound showed an MAC in experiment [2] of 31.25 µM. Moreover, the kcat/Km in experiment [3] was 0.0817.

Regarding `O=[N+]([O-])c1cnc2n1C[C@H](O)CC2`, the MIC in experiment [1] is greater than 100 µM. The same compound yielded an MAC in experiment [2] greater than 500 µM.

Consider `Cc1ncc([N+](=O)[O-])n1CCOCc1ccc(OC(F)(F)F)cc1`, for which the MIC in experiment [1] is greater than 145 µM. The same compound had an MAC in experiment [2] of 250 µM. Further, the kcat/Km in experiment [3] was determined as 0.005.

Compound `FC(F)(F)Oc1ccc(CO[C@@H]2COc3nccn3C2)cc1` returned an MIC in experiment [1] greater than 160 µM. The MAC in experiment [2] was greater than 500 µM.

The compound `CO[C@@H]1COc2nc([N+](=O)[O-])cn2C1` showed a minimal inhibitory concentration (MIC) in experiment [1] greater than 125 µM. In experiment [2], the MAC is 250 µM. The kcat/Km in experiment [3] is 0.0079.

`O=[N+]([O-])c1cn2c(n1)OC[C@@H](O)C2` yielded a minimum inhibitory concentration (MIC) in experiment [1] greater than 100 µM. In experiment [2], this compound displayed an MAC of 250 µM. Besides, the kcat/Km in experiment [3] was found to be 0.005.

Take `COc1nc([N+](=O)[O-])cn1CCOCc1ccc(OC(F)(F)F)cc1`: in experiment [1], the MIC was 6.25 µM (≈ 2.26 µg/mL). The MAC in experiment [2] was found to be 250 µM. For the same compound, the kcat/Km in experiment [3] was 0.03.

For `Cc1nc([N+](=O)[O-])cn1CCO`, the minimal inhibitory concentration (MIC) in experiment [1] is greater than 300 µM. Also, the MAC in experiment [2] was greater than 500 µM.

`O=[N+]([O-])c1cn2c(n1)OC[C@@H](OCc1ccc(OC(F)(F)F)cc1)C2` [PRETOMANID]: the minimal inhibitory concentration (MIC) in experiment [1] came out at 0.8 µM (≈ 0.287 µg/mL). The MAC in experiment [2] was 8 µM. The kcat/Km in experiment [3] worked out at 0.145.

For the compound `Cc1nc([N+](=O)[O-])cn1CCOCc1ccc(OC(F)(F)F)cc1`, the MIC in experiment [1] is greater than 145 µM. The compound also yielded an MAC in experiment [2] greater than 500 µM.

`Cc1ncc([N+](=O)[O-])n1CCO` [METRONIDAZOLE] showed a minimum inhibitory concentration (MIC) in experiment [1] greater than 300 µM. The compound further returned an MAC in experiment [2] of 62.5 µM.

As for `O=[N+]([O-])c1cnc2n1C[C@@H](O)CC2`, in experiment [1], the MIC was greater than 100 µM. Further, the MAC in experiment [2] was greater than 100 µM.

Compound `O=[N+]([O-])c1cn2c(n1)C=C[C@@H](OCc1ccc(OC(F)(F)F)cc1)C2` gave a minimum inhibitory concentration (MIC) in experiment [1] of 25 µM (≈ 8.88 µg/mL). Also, in experiment [2], the MAC turned out to be 62.5 µM. Further, the kcat/Km in experiment [3] was found to be 0.0476.

`O=[N+]([O-])c1cn2c(n1)CC[C@@H](OCc1ccc(OC(F)(F)F)cc1)C2`: the MIC in experiment [1] stood at 25 µM (≈ 8.93 µg/mL). Also, in experiment [2], the MAC was found to be 250 µM. Besides, in experiment [3], the kcat/Km was 0.0235.
